Measurements published in ChEMBL document CHEMBL1139941, “Development of 6-benzyl substituted 4-aminocarbonyl-1,4-diazepane-2,5-diones as orally active human chymase inhibitors” (Bioorg Med Chem Lett, 2007).
One block for each compound: values may come before it.

How the values were obtained:
Cathepsin G = target: T1, Cathepsin G (Homo sapiens, UniProt P08311); assay: Inhibition of human cathepsin G
T1 sequence (P08311 whole entry): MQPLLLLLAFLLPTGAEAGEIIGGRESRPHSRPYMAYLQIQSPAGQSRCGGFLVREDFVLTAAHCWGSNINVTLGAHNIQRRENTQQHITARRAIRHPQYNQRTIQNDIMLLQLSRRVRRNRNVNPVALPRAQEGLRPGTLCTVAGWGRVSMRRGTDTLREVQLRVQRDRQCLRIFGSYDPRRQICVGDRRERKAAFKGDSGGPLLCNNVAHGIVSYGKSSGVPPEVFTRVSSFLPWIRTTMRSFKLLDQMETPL

Mus musculus [1] = assay: Inhibition of DNFB-induced ear edema in mouse chronic dermatitis model at 10 mg/kg, po after 24 hrs relative to control; type: functional
Summary of the method: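 Mouse chronic dermatitis model: DNFB painted repeatedly; compound dosed orally at 10 mg/kg once daily throughout the experimental period. Ear thickness read 24 h after the sixth DNFB painting; inhibition ratio calculated versus vehicle, significance by Student's t test.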

[2] = Stability in aqueous solution in pH 7 at 10 uM; type: physicochemical
Summary of the method: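 Compound at 10 µM incubated at 37 °C in 0.1 M phosphate buffer, pH 7.0, sampled at 0, 4 and 8 h; fraction remaining quantified by HPLC and reported as half-life.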

[3] = Inhibition of human elastase
[4] = Inhibition of bovine trypsin; set-up: species or system Bos taurus
[5] = Inhibition of bovine alpha chymotrypsin; set-up: species or system Bos taurus
Chymase = target: T2, Chymase (Homo sapiens, UniProt P23946); assay: Inhibition of human recombinant chymase
T2 sequence (P23946 whole entry): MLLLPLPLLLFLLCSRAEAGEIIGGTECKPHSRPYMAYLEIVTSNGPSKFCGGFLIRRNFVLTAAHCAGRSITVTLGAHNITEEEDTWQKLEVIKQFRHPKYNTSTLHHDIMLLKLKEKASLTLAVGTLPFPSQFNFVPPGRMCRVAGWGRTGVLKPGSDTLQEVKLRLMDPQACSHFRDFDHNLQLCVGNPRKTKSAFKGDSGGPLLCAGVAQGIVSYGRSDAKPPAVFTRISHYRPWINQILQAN

Mus musculus [6] = assay: Inhibition of DNFB-induced ear edema in mouse chronic dermatitis model at 10 mg/kg, ip after 24 hrs relative to control; type: functional; details: route intraperitoneal
Summary of the method: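 Chronic dermatitis in mice induced by repeated DNFB painting; intraperitoneal dosing at 10 mg/kg once daily over the experimental period. Ear thickness measured 24 h after sixth DNFB application, expressed as inhibition ratio against vehicle group; Student's t test.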

IC50 (Cathepsin G): 8 µM
half-life at 10 µM [2]: 7.4 h
IC50 [3]: > 100 µM
IC50 [4]: > 100 µM
IC50 [5]: 56 µM
SMILES: CC[C@@H](NC(=O)N1CC(=O)NC[C@@H](Cc2cc(Cl)ccc2OC)C1=O)c1cccc(C(=O)O)c1
inhibition in vivo at 10 mg/kg (Mus musculus [1]): 22.9%

half-life at 10 µM [2]: 6.3 h
SMILES: CCC(NC(=O)N1CC(=O)NCC(Cc2cc(Cl)ccc2OC)C1=O)c1ccccc1 (centres undefined)

IC50 (Cathepsin G): 16 µM
half-life at 10 µM [2]: 6.7 h
IC50 [3]: > 100 µM
IC50 [4]: > 100 µM
IC50 [5]: > 100 µM
SMILES: CC[C@@H](NC(=O)N1CC(=O)NC[C@@H](Cc2cc(Cl)ccc2OC)C1=O)c1ccc(C(=O)O)c(N)c1
inhibition in vivo at 10 mg/kg (Mus musculus [1]): 29.7%

IC50 (Cathepsin G): 28 µM
half-life at 10 µM [2]: 6.1 h
IC50 [3]: > 100 µM
IC50 [4]: > 100 µM
IC50 [5]: 23 µM
SMILES: CC[C@@H](NC(=O)N1CC(=O)NC[C@H](Cc2cc(Cl)ccc2OC)C1=O)c1ccc(C(=O)O)c(N)c1
inhibition in vivo at 10 mg/kg (Mus musculus [1]): 35.8%

half-life at 10 µM [2]: 7.6 h
SMILES: CCCC(NC(=O)N1CC(=O)NCC(Cc2cc(Cl)ccc2OC)C1=O)c1ccccc1 (centres undefined)

More lines, now with the values behind:

SMILES: COc1ccc(Cl)cc1CC1CNC(=O)CN(C(=O)NC(c2ccccc2)C(C)C)C1=O (centres undefined)
half-life at 10 µM [2]: 8 h

SMILES: COc1ccc(Cl)cc1CC1CNC(=O)CN(C(=O)NC(C)c2ccccc2)C1=O (centres undefined)
half-life at 10 µM [2]: 6.2 h

SMILES: COc1ccc(Cl)cc1CC1CNC(=O)CN(C(=O)NCc2ccccc2)C1=O (racemic)
half-life at 10 µM [2]: 6.8 h

SMILES: COc1ccc(Cl)cc1CC1CNC(=O)CN(C(=O)NCCc2ccccc2)C1=O (racemic)
half-life at 10 µM [2]: 12.9 h

SMILES: COc1ccc(Cl)cc1CC1CNC(=O)CN(C(=O)NC(c2ccccc2)c2ccccc2)C1=O (racemic)
half-life at 10 µM [2]: 16.5 h
IC50 (Chymase): > 100 µM

SMILES: COc1ccc(Cl)cc1CC1CNC(=O)CN(C(=O)N(C)Cc2ccccc2)C1=O (racemic)
half-life at 10 µM [2]: > 48 h
IC50 (Chymase): > 100 µM

SMILES: C[C@]12C=CC(=O)C=C1CC[C@@H]1[C@@H]2[C@@H](O)C[C@@]2(C)[C@H]1CC[C@]2(O)C(=O)CO [PREDNISOLONE]
inhibition in vivo at 10 mg/kg (Mus musculus [6]): 54.6%
